pIC50: −log10 of the molar value. The source made the active and inactive calls.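 How the source made its calls: active means IC50 at or below 20 µM; inactive means the rest.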
These compounds were tested against glucose-6-phosphate dehydrogenase-6-phosphogluconolactonase (PfGluPho), Plasmodium falciparum 3D7 (assay: PfGluPho enzyme inhibitors, SAR follow-up, biochemical, fluorescence intensity, dose response, set 4 (AID 602423)). Details: recombinant PfGluPho, resazurin-diaphorase NADPH fluorescence.
In short: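 System: P. falciparum PfGluPho enzyme / Also added: Glucose-6-phosphate substrate 20 µM plus NADP cofactor 3 µM / Compound: dose-response series / Incubation: reaction 2 h, room temperature, dark / Technique: coupled fluorescence, Ex 530/Em 590 nm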

| Structure (SMILES) | IC50 | pIC50 |
| --- | --- | --- |
| CCN1CCC[C@@H]1CNC(=O)c1ccc2c(c1)NC(=O)c1cc(C)ccc1S2 | inactive |  |
| CCN1CCC[C@@H]1CNC(=O)c1ccc2c(c1)NC(=O)c1cccc(C)c1S2 |  | 6.73 |
| O=C(NC[C@H]1CCCN1)c1ccc2c(c1)NC(=O)c1ccccc1S2 | inactive |  |
| CCCN1CCC[C@@H]1CNC(=O)c1ccc2c(c1)NC(=O)c1ccccc1S2 |  | 4.82 |
| O=C(NCC1CCCCN1)c1ccc2c(c1)NC(=O)c1ccccc1S2 (configuration not stated) | inactive |  |
| CN1CCC(NC(=O)c2ccc3c(c2)NC(=O)c2ccccc2S3)C1 (configuration not stated) | > 80 µM (inactive) |  |
| CCN1CCC[C@@H]1CNC(=O)c1ccc2c(c1)NC(=O)c1cc(F)ccc1S2 | inactive |  |
| CCCCCCN1CCCC1CNC(=O)c1ccc2c(c1)NC(=O)c1ccccc1S2 (configuration not stated) | inactive |  |
| CCCN1CCC(NC(=O)c2ccc3c(c2)NC(=O)c2ccccc2S3)C1 (configuration not stated) | inactive |  |
| CCN1CCC[C@@H]1CNC(=O)c1ccc2c(c1)NC(=O)c1ccccc1N2 | > 80 µM (inactive) |  |
| CCN1CCC(NC(=O)c2ccc3c(c2)NC(=O)c2ccccc2S3)C1 (configuration not stated) | inactive |  |
| CCCN1CCCCC1CNC(=O)c1ccc2c(c1)NC(=O)c1ccccc1S2 (configuration not stated) | inactive |  |
| CCN1CCC[C@@H]1CNC(=O)c1ccc2c(c1)NC(=O)c1ccc(F)cc1S2 |  | 5.53 |
| CCN1CCCCC1CNC(=O)c1ccc2c(c1)NC(=O)c1ccccc1S2 (configuration not stated) | > 80 µM (inactive) |  |
| CN1CCCC1CNC(=O)c1ccc2c(c1)NC(=O)c1ccccc1S2 (configuration not stated) | inactive |  |
| CCCCN1CCCC1CNC(=O)c1ccc2c(c1)NC(=O)c1ccccc1S2 (configuration not stated) |  | 4.70 |
| CN1CCCCC1CNC(=O)c1ccc2c(c1)NC(=O)c1ccccc1S2 (configuration not stated) | inactive |  |

Reference: PubChem BioAssay AID602423 (Sanford-Burnham Center for Chemical Genomics, 2012)
